RORA inh = inhibitors of orphan receptor RORA, primary screen, cell-based, luminescence; Nuclear receptor ROR-alpha (Homo sapiens), P35398; CHO-K1 Gal4-RORA LBD luciferase reporter; inhibition, % at 10 µM; 65,000 tested, 0.43% active;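 active means inhibition above the mean of all tested compounds plus 3 SD, cut at about 52% in these data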
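Test system: CHO-K1 cells with Gal4-hRORA LBD fusion and pG5-luc reporter / Compound: single concentration per compound, 10 µM final / Schedule: 20 h compound treatment, 37 °C / Signal: luminescence from basal luciferase reporter expression / Read-out: % inhibition / Control set: mock-transfected cells as 100%, +RORA DMSO cells as 0% / Replicates: tested once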
A number is an active result; n = inactive. This excerpt belongs to a sample that is enriched for hits.

SMILES | RORA inh
CN1CCN(CCC(C#N)(c2ccccc2)c2ccccc2)CC1 | n
Cn1ncnc2c(=O)n(C)c(=O)nc1-2 | 98
CN(C(=O)c1ccco1)C1(c2ccccc2Cl)CCCCC1=O (stereo not given) | n
CCC(=NC1CC1)c1c(O)n(-c2ccc(OC)cc2)c(=O)[nH]c1=O | n
CCn1nc(-c2cccs2)nc2c(=O)n(C)c(=O)nc1-2 | 91
C[C@@]1(CO)[C@H](O)CC[C@@]2(C)[C@H]1CC[C@H]1C[C@@H]3C[C@@]12CC[C@]3(O)CO | 82
O=C1CN=C(c2ccccc2)c2oc3ccc(Br)cc3c2N1 | n
O=C(c1cc2c(s1)-c1ccccc1OC2)N1CCC2(CC1)OCCO2 | n
CCN(CC)CCCN=C(C)c1c(O)n(-c2ccccc2)c(=O)[nH]c1=O | n
CCOC(=O)N(CC)c1ccc(C(O)(C(=O)OC)C(F)(F)F)cc1 (stereo not given) | n
Cc1ccc(Cl)cc1-n1c(O)c(C=NCCCN2CCOCC2)c(=O)[nH]c1=O | n
Nc1ccc(S(=O)(=O)N2CC3CC(C2)c2cccc(=O)n2C3)cc1 (stereo not given) | n
Cc1cccc(NC2=NCCCS2)c1C | n
Cn1c2ccccc2c2c(C(=O)N3CCC4(CC3)OCCO4)cn(C3CCCCC3)c(=O)c21 | n
Cc1ccccc1-n1c(O)c(C=Nc2ccc(N(C)C)cc2)c(=O)[nH]c1=O | n
